Source: PubChem BioAssay
Shown are actives, neighbours in structure and some others; about 2.3% of the full set was active somewhere.
HNF4A DNA FP – change in binding of human HNF4 alpha to DNA. P41235. HNF4a-FITC DNA binding, fluorescence polarization, 1 h. activity change, % at 10 µM. 360,000 tested, 0.3% active; in the data active = activity change above about 30%, passing the limit was not always enough
Target sequence (P41235 whole entry, looked up): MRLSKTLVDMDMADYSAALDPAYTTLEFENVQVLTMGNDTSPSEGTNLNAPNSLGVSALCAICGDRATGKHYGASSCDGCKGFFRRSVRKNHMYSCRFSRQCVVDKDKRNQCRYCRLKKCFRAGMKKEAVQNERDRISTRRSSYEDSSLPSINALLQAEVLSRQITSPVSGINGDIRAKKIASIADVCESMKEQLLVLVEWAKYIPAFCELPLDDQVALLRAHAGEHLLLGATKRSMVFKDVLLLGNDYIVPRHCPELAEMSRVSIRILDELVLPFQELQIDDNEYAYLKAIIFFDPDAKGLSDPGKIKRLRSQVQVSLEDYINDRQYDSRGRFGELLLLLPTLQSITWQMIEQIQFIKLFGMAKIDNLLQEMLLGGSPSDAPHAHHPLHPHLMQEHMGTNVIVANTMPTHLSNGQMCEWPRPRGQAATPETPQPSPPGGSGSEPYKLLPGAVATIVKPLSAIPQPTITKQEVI
Myeloid diff 2 – myeloid differentiation induction; ER-HoxA9 myeloid progenitors, lysozyme-GFP differentiation, flow cytometry; calls only at 10 µM; 360,000 tested, 1% active; AID 624256;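 active = normalized GFP-positive differentiation at or above the plate's own cutoff, the solvent-only control mean plus 3 SD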;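 note: cells exposed to compound for four days before flow analysis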
CSN inh – CSN deneddylation inhibition; Purified CSN, SCF-Nedd8-OG deneddylation, fluorescence polarization; 360,000 tested, 0.38% active; inhibition, % at 12.5 µM; Q92905;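 active = pattern-corrected inhibition above about 35%, with an unprinted fluorescence ratio check between 0.5 and 1.5, limit read from the data, passing the limit was not always enough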
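Material: human Csn5 produced in HEK293T cells; Input: enzyme 0.24 nM; Reagent: SCFSkp2-Nedd8OG substrate at 10 nM final; Dosing: 12.5 µM compound; Incubation: 90 min reaction at room temperature; Detection: fluorescence polarization of the substrate; Evaluation: % inhibition of substrate cleavage by Csn5; Control set: substrate-only high control, full reaction low control.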
Rpn11 inh – blocks the human proteasome subunit Rpn11; AID 588493; human 26S proteasome, Ub4-pepOG fluorescence polarization; 20S core pre-blocked with epoxomicin; inhibition, % at 20 µM; O00487; 360,000 tested, 0.59% active;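 active = inhibition at 20 µM, scaled to each plate's controls, above about 33%, limit read from the data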
TPT1 inh – C. albicans TPT1 enzyme inhibition; inhibition, % at 5 µM; 300,000 tested, 0.81% active; AID 1962; recombinant caTPT1, FP RNA substrate dephosphorylation;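 active = inhibition above the mean of all tested compounds plus 3 SD, set per screening campaign, cut at about 24% in these data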
Each line names hits and unclear results; the compound was inactive in the other large screens.

CC(=O)Nc1ccc(-c2ccnc3c2CC(C)(C(=O)NCCC(F)(F)F)O3)cc1 (stereo unspecified)	none (no result: TPT1 inh)
COc1cccc(/C=N/NC(=O)c2c(-c3ccccc3)noc2C)c1O	Myeloid diff 2 active
Cc1c(C)n2c(SCC(=O)NCc3ccc4c(c3)OCO4)nnc2[nH]c1=O	CSN inh 52
Cn1cccc1C(C#N)(CC#N)c1cccc(F)c1C#N (stereo unspecified)	CSN inh 101
NNc1ncnc2scc(-c3ccc(Cl)cc3)c12	Myeloid diff 2 active
Cc1cc(NCCCOC(C)C)n2c(nc3ccccc32)c1C#N	CSN inh 51.9
Oc1ccc2ccccc2c1C=NC1CCCCC1	none
O=C(NC1CCCc2ccccc21)c1n[nH]c(=O)c2ccccc12 (stereo unspecified)	Myeloid diff 2 active
COc1ccccc1CNC(=O)C[C@H]1CC[C@@H]2[C@H](COC[C@H](O)CN2Cc2ccc3c(c2)OCO3)O1	none (no result: Rpn11 inh, TPT1 inh)
CCCCn1nnnc1C(c1cc2ccccc2o1)N(CCN(C)C)Cc1ccccc1 (stereo unspecified)	none (no result: Rpn11 inh, TPT1 inh)
CCOc1ccc(C(Nc2cccnc2)c2cc(Cl)c3cccnc3c2O)cc1 (stereo unspecified)	Myeloid diff 2 active
O=C(NC(Cc1ccccc1)C(=O)O)/C(=C/c1ccccc1)NC(=O)c1cccc(Br)c1 (stereo unspecified)	none
COc1cc(CNc2ncnc3c2ncn3[C@H]2CN(Cc3ccncc3)C[C@@H](CO)O2)cc(OC)c1OC	none (no result: TPT1 inh)
CCOc1ccccc1NC(=O)c1ccc2nc[nH]c2c1	none
CC(C)c1ccc(C(=O)N2CCCCC2c2cc(C(=O)NCc3cccnc3)no2)cc1 (stereo unspecified)	none (no result: TPT1 inh)
Cc1ccc(C2=CSC3=NNC4(CCCCC4)NN23)cc1	Myeloid diff 2 active
COc1ccc(OC)c(NC(=O)COc2cc(O)c3c(c2)OC(C)(C)CC3=O)c1	none (no result: TPT1 inh)
CCOC(=O)CC(=O)CSc1nc(-c2ccccc2)cc(-c2ccccc2)c1C#N	Myeloid diff 2 active
O=C(N/N=C/c1ccc([N+](=O)[O-])s1)c1ccccc1	none
C[C@@H]1CN([C@H](C)CO)S(=O)(=O)c2ccc(C#CCN(C)C)cc2O[C@@H]1CN(C)Cc1ccccc1F	none (no result: TPT1 inh)
COC(=O)/C(C#N)=C/c1ccc(-c2ccc(S(N)(=O)=O)cc2)o1	none
CN(c1cc2c(c3c1ccn3C)C1CCC2O1)C1CCCCC1 (stereo unspecified)	none (no result: TPT1 inh)
CCOc1ccc(NC(=S)N(CCc2c(C)[nH]c3ccc(C)cc23)Cc2ccncc2)cc1	Myeloid diff 2 active
COc1ccc(N2CCN(c3ccc(C(N)=O)cc3[N+](=O)[O-])CC2)cc1	CSN inh 75
COc1ccc(OC)c(NC(=O)CSc2ncnc3c2cnn3-c2ccccc2Cl)c1	Myeloid diff 2 active
Cc1cccc(C)c1NC(=O)C1(C)CN(S(C)(=O)=O)CC(=O)N1CCc1c[nH]c2ccccc12 (stereo unspecified)	none (no result: Rpn11 inh, TPT1 inh)
COc1ccc(Nc2ncccc2C(=O)NCc2ccccc2)cc1	none
Cc1nc(-c2ccccc2)sc1-c1nc(-c2cccnc2)ncc1S(=O)(=O)c1ccccc1	Myeloid diff 2 active
CC1=Nc2cccc3cccc(c23)N1	Myeloid diff 2 active
CCc1ccc(C2=CC(c3cc(Br)ccc3F)n3ncnc3N2)cc1 (stereo unspecified)	Myeloid diff 2 active
CCCCCCCC/C=C\CCCCCCCC(=O)O	none
CC(=O)Oc1cc(C(=O)OCC(=O)NC23CC4CC(CC(C4)C2)C3)cc(OC(C)=O)c1OC(C)=O	CSN inh 41.2 (no result: TPT1 inh)
CCOC(=O)C1CCN(c2ncnc3c2cnn3C)CC1	HNF4A DNA FP 100.9
CCC(=O)/C=C1/Sc2ccccc2N1CC	none
N[C@@H](Cc1cc(I)c(Oc2cc(I)c(O)c(I)c2)c(I)c1)C(=O)O	none (no result: HNF4A DNA FP, Myeloid diff 2, CSN inh, Rpn11 inh)
Cc1ccc(-c2cn3cccc(C)c3n2)cc1	none (no result: TPT1 inh)
CCCNC(=O)C[C@H]1CC[C@@H]2[C@H](COC[C@@H](O)CN2C(=O)c2ccccn2)O1	none (no result: Rpn11 inh, TPT1 inh)
